Several values for one entry are separate records, joined by “and”; a condition that tells them apart may be missing. Equal values may be shown once.
System: Fibroblast
Assay: Multiplex assay against human fibroblast
Assay type: toxicity, cell-based
Outline: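 At seeding, live cells were stained with Hoechst33342, BioTracker Green Microtubule Cytoskeleton Dye, MitoTracker Red and Annexin V Alexa Fluor 680. After compound addition they were imaged on a CQ1 microscope at 37°C and 5% CO2, and CellPathfinder machine-learning gating sorted them into Hoechst high-intensity objects or normal cells, with normal cells further split into healthy, pyknosed or fragmented nuclei and pyknosed cells into mitotic or apoptotic. Tubulin, mitochondrial-mass and membrane-permeability phenotypes are given as per cents of cells with healthy nuclei.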

[1] = 12 h, 1 µM, compound concentration 1 uM
[2] = 12 h, 10 µM, compound concentration 10 uM
[3] = 24 h, 1 µM, compound concentration 1 uM
[4] = 24 h, 10 µM, compound concentration 10 uM
[5] = 48 h, 1 µM, compound concentration 1 uM
[6] = 48 h, 10 µM, compound concentration 10 uM

## O=C(NCc1cccc(O)c1)Nc1nc(-c2ccncc2)cs1
[1]
  Population Apoptotic (%): 12.12% and 27.78%
  Population Healthy Nuclei (%): 41.38% and 76.34%
  Population Hoechst High Intensity Objects (%): 0%
  Population Membrane Permeable-Phenotype (%): 4.17% and 1.41%
  Population Mitochondria Different-Phenotype (%): 6.94% and 9.15%
  Population Mitotic Cells (%): 87.88% and 72.22%
  Population Normal (%): 100%
  Population Pyknosed Nuclei (%): 37.93% and 19.35%
  Population Tubulin-Different-Phenotype (%): 8.33% and 6.34%
  Total Cell Count: 174 and 186
[2]
  Population Apoptotic (%): 9.52% and 18.18%
  Population Fragmented Nuclei (%): 11.37% and 4.05%
  Population Healthy Nuclei (%): 38.86% and 61.26%
  Population Hoechst High Intensity Objects (%): 0%
  Population Membrane Permeable-Phenotype (%): 7.32% and 2.21%
  Population Mitochondria Different-Phenotype (%): 15.85% and 13.97%
  Population Mitotic Cells (%): 90.48% and 81.82%
  Population Normal (%): 100%
  Population Pyknosed Nuclei (%): 49.76% and 34.68%
  Population Tubulin-Different-Phenotype (%): 13.41% and 29.41%
  Total Cell Count: 211 and 222
[3]
  Population Apoptotic (%): 25.49% and 48.15%
  Population Healthy Nuclei (%): 53.67% and 81.31%
  Population Hoechst High Intensity Objects (%): 0%
  Population Membrane Permeable-Phenotype (%): 3.16% and 0.62%
  Population Mitochondria Different-Phenotype (%): 12.63% and 6.83%
  Population Mitotic Cells (%): 74.51% and 51.85%
  Population Normal (%): 100%
  Population Pyknosed Nuclei (%): 28.81% and 13.64%
  Population Tubulin-Different-Phenotype (%): 11.58% and 6.21%
  Total Cell Count: 177 and 198
[4]
  Population Apoptotic (%): 13.79% and 23.26%
  Population Fragmented Nuclei (%): 8.5% and 3.62%
  Population Healthy Nuclei (%): 48% and 76.92%
  Population Hoechst High Intensity Objects (%): 0%
  Population Membrane Permeable-Phenotype (%): 0% and 2.94%
  Population Mitochondria Different-Phenotype (%): 7.29% and 8.82%
  Population Mitotic Cells (%): 86.21% and 76.74%
  Population Normal (%): 100%
  Population Pyknosed Nuclei (%): 43.5% and 19.46%
  Population Tubulin-Different-Phenotype (%): 17.71% and 29.41%
  Total Cell Count: 200 and 221
[5]
  Population Apoptotic (%): 55.56% and 38.46%
  Population Fragmented Nuclei (%): 16.05% and 5.73%
  Population Healthy Nuclei (%): 72.84% and 87.5%
  Population Hoechst High Intensity Objects (%): 0%
  Population Membrane Permeable-Phenotype (%): 0.85% and 0.6%
  Population Mitotic Cells (%): 44.44% and 61.54%
  Population Normal (%): 100%
  Population Pyknosed Nuclei (%): 11.11% and 6.77%
  Population Tubulin-Different-Phenotype (%): 3.39% and 6.55%
  Total Cell Count: 162 and 192
[6]
  Population Apoptotic (%): 16.67% and 18.42%
  Population Healthy Nuclei (%): 74.44% and 81.61%
  Population Hoechst High Intensity Objects (%): 0%
  Population Membrane Permeable-Phenotype (%): 0.6% and 1.65%
  Population Mitochondria Different-Phenotype (%): 12.05% and 3.3%
  Population Mitotic Cells (%): 83.33% and 81.58%
  Population Normal (%): 100%
  Population Pyknosed Nuclei (%): 13.45% and 17.04%
  Total Cell Count: 223

## COc1cc(Nc2ncc3c(n2)-c2ccc(Cl)cc2C(c2c(F)cccc2OC)=NC3)ccc1C(=O)O [ALISERTIB]
[1]
  Population Apoptotic (%): 39% and 42%
  Population Fragmented Nuclei (%): 11% and 18%
  Population Healthy Nuclei (%): 66% and 47%
  Population Hoechst High Intensity Objects (%): 1% and 8%
  Population Membrane Permeable-Phenotype (%): 2% and 7%
  Population Mitochondria Different-Phenotype (%): 4% and 7%
  Population Mitotic Cells (%): 60% and 57%
  Population Normal (%): 98% and 91%
  Population Pyknosed Nuclei (%): 21% and 33%
  Population Tubulin-Different-Phenotype (%): 23% and 41%
[2]
  Population Apoptotic (%): 56% and 48%
  Population Fragmented Nuclei (%): 28% and 35%
  Population Healthy Nuclei (%): 47% and 30%
  Population Hoechst High Intensity Objects (%): 13% and 8%
  Population Membrane Permeable-Phenotype (%): 1% and 4%
  Population Mitochondria Different-Phenotype (%): 22% and 16%
  Population Mitotic Cells (%): 43% and 51%
  Population Normal (%): 86% and 91%
  Population Pyknosed Nuclei (%): 24% and 33%
  Population Tubulin-Different-Phenotype (%): 69% and 64%
  Total Cell Count: 209 and 89
[3]
  Population Apoptotic (%): 36% and 48%
  Population Fragmented Nuclei (%): 12% and 26%
  Population Healthy Nuclei (%): 69% and 47%
  Population Hoechst High Intensity Objects (%): 2% and 4%
  Population Membrane Permeable-Phenotype (%): 2% and 4%
  Population Mitochondria Different-Phenotype (%): 6%
  Population Mitotic Cells (%): 63% and 51%
  Population Normal (%): 97% and 95%
  Population Pyknosed Nuclei (%): 18% and 26%
  Population Tubulin-Different-Phenotype (%): 28% and 47%
  Total Cell Count: 123
[4]
  Population Apoptotic (%): 64% and 56%
  Population Fragmented Nuclei (%): 29% and 45%
  Population Healthy Nuclei (%): 44% and 36%
  Population Hoechst High Intensity Objects (%): 13% and 5%
  Population Membrane Permeable-Phenotype (%): 1% and 0%
  Population Mitochondria Different-Phenotype (%): 24% and 9%
  Population Mitotic Cells (%): 35% and 43%
  Population Normal (%): 86% and 94%
  Population Pyknosed Nuclei (%): 25% and 18%
  Population Tubulin-Different-Phenotype (%): 68% and 71%
  Total Cell Count: 191 and 93
[5]
  Population Apoptotic (%): 57% and 38%
  Population Fragmented Nuclei (%): 15% and 33%
  Population Healthy Nuclei (%): 65% and 42%
  Population Hoechst High Intensity Objects (%): 5%
  Population Membrane Permeable-Phenotype (%): 4% and 7%
  Population Mitochondria Different-Phenotype (%): 5%
  Population Mitotic Cells (%): 42% and 61%
  Population Normal (%): 94%
  Population Pyknosed Nuclei (%): 19% and 24%
  Population Tubulin-Different-Phenotype (%): 32% and 54%
  Total Cell Count: 115
[6]
  Population Apoptotic (%): 84% and 66%
  Population Fragmented Nuclei (%): 38% and 37%
  Population Healthy Nuclei (%): 35% and 51%
  Population Hoechst High Intensity Objects (%): 23% and 8%
  Population Membrane Permeable-Phenotype (%): 5% and 2%
  Population Mitochondria Different-Phenotype (%): 37% and 15%
  Population Mitotic Cells (%): 15% and 33%
  Population Normal (%): 76% and 91%
  Population Pyknosed Nuclei (%): 26% and 11%
  Population Tubulin-Different-Phenotype (%): 80% and 65%
  Total Cell Count: 188 and 85

Source: ChEMBL document CHEMBL5724801, “EUbOPEN Chemogenomics Library - Multiplex” (2024)
